Published values from different studies.
Protocols differ between the studies behind these lines.
Cell line: HepG2
Effect on: cell growth or viability

COc1ccc(-c2cc(-c3ccccc3Cl)c3c(=O)[nH]c(=O)[nH]c3n2)cc1  IC50 (MTT; 48 h): 18.9 µM
CN(C)c1cc(NC(=O)Cc2ccncn2)c(O)c2c1C[C@H]1C[C@H]3[C@H](N(C)C)C(O)=C(C(N)=O)C(=O)[C@@]3(O)C(O)=C1C2=O  IC50 (ATP luminescence; 72 h): > 200 µg/mL
COc1ccc(C2CC(c3ccc(Nc4nnc(-c5ccc(Cl)cc5)c5ccccc45)cc3)=NN2)cc1 (centres unmarked)  IC50 (MTT; 72 h): 0.19 µM
CN(C)c1cc(NC(=O)Cc2cncnc2)c(O)c2c1C[C@H]1C[C@H]3[C@H](N(C)C)C(O)=C(C(N)=O)C(=O)[C@@]3(O)C(O)=C1C2=O  IC50 (ATP luminescence; 72 h): 84.8 µg/mL
COc1nc(NCc2cn(-c3ccc(C(=O)Nc4ccc(C(F)(F)F)cc4)cc3)nn2)nc(OC)n1  IC50 (MTT; 72 h): 0.0651 µM
COc1ccc(-c2cc(-c3cc(OC)ccc3OC)c3c(=O)n(C)c(=O)n(C)c3n2)cc1  IC50 (MTT; 48 h): 16.4 µM
CN(C)c1cc(NC(=O)Cc2cccnc2)c(O)c2c1C[C@H]1C[C@H]3[C@H](N(C)C)C(O)=C(C(N)=O)C(=O)[C@@]3(O)C(O)=C1C2=O  IC50 (ATP luminescence; 72 h): > 200 µg/mL
Cc1ccc(-c2cc(-c3ccc(Cl)cc3)c3c(=O)[nH]c(=O)[nH]c3n2)cc1  IC50 (MTT; 48 h): 8.46 µM
COc1ccc2nc(N3CCOCC3)c(-c3cc(-c4cccc(O)c4)nc4[nH]nc(N)c34)cc2c1  IC50 (MTT; 72 h): 0.087 µM
O=C(O)Cc1csc(NC(=O)c2cc3ccccc3[nH]2)n1  IC50 (MTT; 24 h): 13.9 µM
CCCOc1nc(-c2cccc(O)c2)cc(-c2cc3cc(Cl)ccc3nc2N2CCOCC2)c1C#N  IC50 (MTT; 72 h): 0.084 µM
Cc1ccc(-c2cc(-c3c(Cl)cccc3Cl)c3c(=O)n(C)c(=O)n(C)c3n2)cc1  IC50 (MTT; 48 h): 7.49 µM
CN(C)c1ccc(O)c2c1C[C@H]1C[C@H]3[C@H](N(C)C)C(O)=C(C(N)=O)C(=O)[C@@]3(O)C(O)=C1C2=O  IC50 (ATP luminescence; 72 h): > 200 µg/mL
C[C@H](CCC(=O)O)[C@H]1CC[C@H]2[C@@H]3CC[C@@H]4C[C@H](O)CC[C@]4(C)[C@H]3CC[C@]12C  IC50 (MTT; 72 h): 52 µM
Nc1n[nH]c2nc(-c3cccc(O)c3)cc(-c3cc4cc(Cl)ccc4nc3N3CCOCC3)c12  IC50 (MTT; 72 h): 0.0907 µM
COc1cccc2c1C(=O)c1c(O)c3c(c(O)c1C2=O)C[C@@](O)(C(=O)CO)C[C@@H]3O[C@H]1C[C@H](N)[C@H](O)[C@H](C)O1  IC50 (MTT; 24 h): 4.5 µM
Cc1ccc(-c2cc(-c3ccc(Cl)c(F)c3)c3c(=O)[nH]c(=O)[nH]c3n2)cc1  IC50 (MTT; 48 h): 15.7 µM
CN(C)c1cc(NC(=O)Cc2cccnn2)c(O)c2c1C[C@H]1C[C@H]3[C@H](N(C)C)C(O)=C(C(N)=O)C(=O)[C@@]3(O)C(O)=C1C2=O  IC50 (ATP luminescence; 72 h): > 200 µg/mL
Cc1ccc(-c2cc(-c3ccc(N(C)C)cc3)c3c(=O)[nH]c(=O)[nH]c3n2)cc1  IC50 (MTT; 48 h): 12.1 µM
CN(C)c1cc(NC(=O)c2ccccc2)c(O)c2c1C[C@H]1C[C@H]3[C@H](N(C)C)C(O)=C(C(N)=O)C(=O)[C@@]3(O)C(O)=C1C2=O  IC50 (ATP luminescence; 72 h): 21.3 µg/mL
COc1ccc(-c2cc(-c3ccccc3Cl)c3c(=O)n(C)c(=O)n(C)c3n2)cc1  IC50 (MTT; 48 h): 18.9 µM
COc1ccc2[nH]c(C(=O)Nc3nc(CC(=O)NO)cs3)cc2c1  IC50 (MTT; 24 h): 13.3 µM
CN(C)c1cc(NC(=O)Cc2ncccn2)c(O)c2c1C[C@H]1C[C@H]3[C@H](N(C)C)C(O)=C(C(N)=O)C(=O)[C@@]3(O)C(O)=C1C2=O  IC50 (ATP luminescence; 72 h): 108 µg/mL
